# pIC50: −log10 of the molar value. Calls of active or inactive are those of the source. The calls are words filed in the database; no cut-off is given here.
# What was measured:
# [1] = target: CREB-binding protein (Homo sapiens, UniProt Q92793); test: Inhibition of CBP (unknown origin) after 1 hr by TR-FRET assay
# How it was run: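 Isolated bromodomain in a kit TR-FRET assay. Inhibitor series 0.01 nM to 100 μM, incubated 1 h at room temperature. Excitation 340 nm, emission read at 620 and 670 nm with 100 μs delay and 500 μs window. IC50 from the sigmoidal plot of the 670/620 ratio against concentration. Mean of at least two runs.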
# [2] = Volume of distribution at steady state in rat at 10 mg/kg, iv; type: ADME, organism-based; settings: in vivo, read-out: Vdss
# [3] = Total clearance in rat at 10 mg/kg, iv; type: ADME, organism-based; settings: in vivo
# [4] = Cmax in rat at 20 mg/kg, po; type: ADME, organism-based; design: dose 20 mg/kg, route oral; settings: in vivo
# [5] = AUC (0 to t) in rat at 20 mg/kg, po; type: ADME, organism-based; settings: in vivo
# [6] = test system: Mus musculus; test: (§1) Anti-inflammatory activity in poly(I:C)-induced airway inflammation C57BL/6 mouse model assessed as reduction in neutrophils recruitment into bronchoalveolar lavage fluid at 10 mg/kg, ip administered 1 day prior to poly(I:C) stimulation and redosed on day 2 followed by poly(I:C) stimulation by trypan blue staining-based hemocytometric analysis; type: functional, organism-based
# [7] = test system: Mus musculus; test: Anti-inflammatory activity in poly(I:C)-induced airway inflammation C57BL/6 mouse model assessed as reduction in mISG54 expression in lung at 10 mg/kg, ip administered 1 day prior to poly(I:C) stimulation and redosed on day 2 followed by poly(I:C) stimulation; type: functional, organism-based
# How it was run: (§2)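 Male C57BL/6J mice, 12 weeks old, were given 10 mg/kg i.p. one day before stimulation. The next day they got a second dose, immediately followed by intranasal poly(I:C) (300 μg in 50 μL PBS) or PBS alone. Compound was taken up in DMSO and diluted in 10% hydroxypropyl β-cyclodextrin in PBS. Mice were euthanized one day later and lung tissue was collected for cytokine expression.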
# [8] = test system: Mus musculus; test: Anti-inflammatory activity in poly(I:C)-induced airway inflammation C57BL/6 mouse model assessed as reduction in mCIG5 expression in lung at 10 mg/kg, ip administered 1 day prior to poly(I:C) stimulation and redosed on day 2 followed by poly(I:C) stimulation; type: functional, organism-based; how it was run: as §2
# [9] = test system: Mus musculus; test: Toxicity in mouse assessed as effect on RBC levels at 1 to 50 mg/kg, ip dosed daily for 1 month; type: organism-based; settings: in vivo
# [10] = test system: Mus musculus; test: Toxicity in mouse assessed as effect on nuetrophils level at 1 to 50 mg/kg, ip dosed daily for 1 month; type: organism-based; settings: in vivo
# [11] = test system: Mus musculus; test: Renal toxicity in mouse assessed as effect on CRE level at 1 to 50 mg/kg, ip dosed daily for 1 month; type: organism-based; settings: in vivo
# [12] = test system: Mus musculus; test: Renal toxicity in mouse assessed as effect on BUN level at 1 to 50 mg/kg, ip dosed daily for 1 month; type: organism-based; settings: in vivo
# [13] = target: Adenosine receptor A2a (Homo sapiens) (UniProt P29274); test: Displacement of [3H]-CGS 21680 from human recombinant adenosine A2A receptor at 10 uM after 120 mins by scintillation counting analysis relative to control
# [14] = target: Beta-1 adrenergic receptor (Homo sapiens) (UniProt P08588); test: Displacement of [3H](-)CGP 12177 from human beta1 adrenoceptor at 10 uM after 60 mins by scintillation counting analysis relative to control
# Chain of Beta-1 adrenergic receptor (Homo sapiens) (P08588 whole entry, looked up): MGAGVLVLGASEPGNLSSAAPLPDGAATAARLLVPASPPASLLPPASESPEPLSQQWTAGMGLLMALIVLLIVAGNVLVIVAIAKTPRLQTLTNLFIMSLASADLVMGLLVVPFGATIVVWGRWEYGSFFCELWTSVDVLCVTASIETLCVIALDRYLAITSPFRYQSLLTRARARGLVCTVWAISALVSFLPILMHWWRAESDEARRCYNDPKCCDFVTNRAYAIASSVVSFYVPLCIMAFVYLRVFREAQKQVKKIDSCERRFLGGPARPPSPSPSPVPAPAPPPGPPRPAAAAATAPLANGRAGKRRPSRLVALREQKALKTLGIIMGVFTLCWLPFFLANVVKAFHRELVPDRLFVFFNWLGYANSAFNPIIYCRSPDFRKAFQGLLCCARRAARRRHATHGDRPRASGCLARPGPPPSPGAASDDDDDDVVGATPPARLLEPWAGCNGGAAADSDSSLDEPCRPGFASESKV
# [15] = target: Cannabinoid receptor 2 (Homo sapiens) (UniProt P34972); test: Displacement of [3H]WIN 55212-2 from human recombinant CB2 receptor at 10 uM after 120 mins by scintillation counting analysis relative to control
# [16] = target: Cholecystokinin receptor type A (Homo sapiens) (UniProt P32238); test: Displacement of [125I]CCK-8s from human recombinant CCK1 receptor at 10 uM after 60 mins by scintillation counting analysis relative to control
# Chain of Cholecystokinin receptor type A (Homo sapiens) (P32238 whole entry): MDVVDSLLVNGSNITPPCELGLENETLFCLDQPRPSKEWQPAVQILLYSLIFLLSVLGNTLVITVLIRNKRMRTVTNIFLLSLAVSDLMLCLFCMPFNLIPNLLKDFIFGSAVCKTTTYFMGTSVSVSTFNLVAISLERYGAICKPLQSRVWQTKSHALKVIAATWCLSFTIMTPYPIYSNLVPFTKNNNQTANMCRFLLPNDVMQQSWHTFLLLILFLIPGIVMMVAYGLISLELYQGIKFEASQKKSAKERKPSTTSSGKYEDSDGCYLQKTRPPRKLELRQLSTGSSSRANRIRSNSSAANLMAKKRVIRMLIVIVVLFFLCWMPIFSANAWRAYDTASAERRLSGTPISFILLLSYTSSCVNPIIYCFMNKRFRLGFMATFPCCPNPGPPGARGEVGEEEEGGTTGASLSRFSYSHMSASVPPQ
# [17] = target: D(1A) dopamine receptor (Homo sapiens) (UniProt P21728); test: Displacement of [3H]-SCH 23390 from human recombinant dopamine D1 receptor at 10 uM after 60 mins by scintillation counting analysis relative to control
# [18] = target: D(2) dopamine receptor (Homo sapiens) (UniProt P14416); test: Displacement of [3H]7-OH-DPAT from human recombinant dopamine D2S receptor at 10 uM after 60 mins by scintillation counting analysis relative to control
# Chain of D(2) dopamine receptor (Homo sapiens) (P14416 whole entry): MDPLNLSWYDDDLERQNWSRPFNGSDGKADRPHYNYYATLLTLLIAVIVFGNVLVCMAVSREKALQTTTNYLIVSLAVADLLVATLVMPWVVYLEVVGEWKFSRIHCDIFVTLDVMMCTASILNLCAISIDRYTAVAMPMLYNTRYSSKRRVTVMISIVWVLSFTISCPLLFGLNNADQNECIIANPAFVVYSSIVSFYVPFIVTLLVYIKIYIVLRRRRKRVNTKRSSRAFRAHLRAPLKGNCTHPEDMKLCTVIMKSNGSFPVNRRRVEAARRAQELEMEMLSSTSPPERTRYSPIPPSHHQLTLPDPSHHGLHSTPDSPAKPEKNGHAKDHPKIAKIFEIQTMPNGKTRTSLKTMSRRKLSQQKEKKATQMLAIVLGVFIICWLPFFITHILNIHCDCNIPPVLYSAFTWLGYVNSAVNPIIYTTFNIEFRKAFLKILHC
# [19] = target: Endothelin-1 receptor (Homo sapiens) (UniProt P25101); test: Displacement of [125I]endothelin-1 from human recombinant endothelin ETA receptor at 10 uM after 120 mins by scintillation counting analysis relative to control
# [20] = target: Histamine H1 receptor (Homo sapiens) (UniProt P35367); test: Displacement of [3H]pyrilamine from human recombinant histamine H1 receptor at 10 uM after 60 mins by scintillation counting analysis relative to control
# Chain of Histamine H1 receptor (Homo sapiens) (P35367 whole entry): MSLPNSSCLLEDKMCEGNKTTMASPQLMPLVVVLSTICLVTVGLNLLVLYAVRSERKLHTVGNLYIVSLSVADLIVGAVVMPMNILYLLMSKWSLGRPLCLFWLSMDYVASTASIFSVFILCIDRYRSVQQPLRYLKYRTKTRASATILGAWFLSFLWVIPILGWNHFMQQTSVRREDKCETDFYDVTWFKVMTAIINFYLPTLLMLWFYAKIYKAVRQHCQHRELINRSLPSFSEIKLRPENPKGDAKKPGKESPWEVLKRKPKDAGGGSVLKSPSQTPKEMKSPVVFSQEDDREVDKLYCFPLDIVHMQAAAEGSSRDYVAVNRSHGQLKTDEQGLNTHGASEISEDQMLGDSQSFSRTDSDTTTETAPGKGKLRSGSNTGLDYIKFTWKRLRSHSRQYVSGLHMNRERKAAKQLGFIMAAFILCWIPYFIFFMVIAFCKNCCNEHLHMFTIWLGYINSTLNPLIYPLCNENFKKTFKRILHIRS
# [21] = target: Histamine H2 receptor (Homo sapiens) (UniProt P25021); test: Displacement of [125I]APT from human recombinant histamine H2 receptor at 10 uM after 120 mins by scintillation counting analysis relative to control
# [22] = target: Muscarinic acetylcholine receptor M1 (Homo sapiens) (UniProt P11229); test: Displacement of [125I]pirenzepine from human recombinant M1 receptor at 10 uM after 60 mins by scintillation counting analysis relative to control
# [23] = target: Kappa-type opioid receptor (Homo sapiens) (UniProt P41145); test: Displacement of [3H]U69593 from human kappa opioid receptor at 10 uM after 60 mins by scintillation counting analysis relative to control
# Chain of Kappa-type opioid receptor (Homo sapiens) (P41145 whole entry): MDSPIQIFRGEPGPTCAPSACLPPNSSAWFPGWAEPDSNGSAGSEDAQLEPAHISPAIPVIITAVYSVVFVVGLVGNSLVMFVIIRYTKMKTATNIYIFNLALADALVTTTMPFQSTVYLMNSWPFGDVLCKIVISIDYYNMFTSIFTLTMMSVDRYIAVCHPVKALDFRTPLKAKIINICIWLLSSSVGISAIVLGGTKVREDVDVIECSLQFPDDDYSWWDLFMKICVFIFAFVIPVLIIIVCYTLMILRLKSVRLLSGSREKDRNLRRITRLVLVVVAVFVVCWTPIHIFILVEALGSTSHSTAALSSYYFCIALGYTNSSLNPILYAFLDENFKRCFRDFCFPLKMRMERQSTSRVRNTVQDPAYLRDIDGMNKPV
# [24] = target: 5-hydroxytryptamine receptor 1B (Homo sapiens) (UniProt P28222); test: Displacement of [125I]-CYP from human 5-HT1B receptor at 10 uM after 120 mins by scintillation counting analysis relative to control
# [25] = target: Glucocorticoid receptor (Homo sapiens) (UniProt P04150); test: Displacement of [3H]dexamethasone from human GR at 10 uM after 360 mins by scintillation counting analysis relative to control
# Chain of Glucocorticoid receptor (Homo sapiens) (P04150 whole entry): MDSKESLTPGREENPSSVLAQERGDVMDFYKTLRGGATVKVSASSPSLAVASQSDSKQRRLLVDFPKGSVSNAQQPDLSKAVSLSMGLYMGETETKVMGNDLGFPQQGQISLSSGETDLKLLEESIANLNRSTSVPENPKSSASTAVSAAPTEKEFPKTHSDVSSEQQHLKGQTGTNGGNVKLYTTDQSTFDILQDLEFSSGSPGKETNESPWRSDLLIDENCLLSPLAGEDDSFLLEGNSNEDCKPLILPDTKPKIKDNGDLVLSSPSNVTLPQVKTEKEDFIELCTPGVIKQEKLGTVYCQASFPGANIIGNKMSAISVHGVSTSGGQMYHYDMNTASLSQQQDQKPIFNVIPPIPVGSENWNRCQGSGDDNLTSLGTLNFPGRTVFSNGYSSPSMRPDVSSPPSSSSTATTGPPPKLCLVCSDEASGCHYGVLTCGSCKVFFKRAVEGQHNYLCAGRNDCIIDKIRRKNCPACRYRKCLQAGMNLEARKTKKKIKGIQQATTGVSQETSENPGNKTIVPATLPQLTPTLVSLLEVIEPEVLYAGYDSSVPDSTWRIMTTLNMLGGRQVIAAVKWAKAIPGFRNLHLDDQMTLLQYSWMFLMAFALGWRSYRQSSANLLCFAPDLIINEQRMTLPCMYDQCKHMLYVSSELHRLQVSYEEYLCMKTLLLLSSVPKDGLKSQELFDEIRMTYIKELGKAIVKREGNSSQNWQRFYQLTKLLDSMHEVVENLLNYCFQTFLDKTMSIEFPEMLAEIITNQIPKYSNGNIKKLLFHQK
# [26] = target: Vasopressin V1a receptor (Homo sapiens) (UniProt P37288); test: Displacement of [3H]AVP from human recombinant V1a receptor at 10 uM after 60 mins by scintillation counting analysis relative to control
# [27] = target: hERG (KCNH2) (Homo sapiens, UniProt Q12809); test: Displacement of [3H]Dofetilide from human ERG at 10 uM after 60 mins by scintillation counting analysis relative to control; settings: probe [3H]Dofetilide, read-out: Activity
# Chain of hERG (KCNH2) (Q12809 whole entry): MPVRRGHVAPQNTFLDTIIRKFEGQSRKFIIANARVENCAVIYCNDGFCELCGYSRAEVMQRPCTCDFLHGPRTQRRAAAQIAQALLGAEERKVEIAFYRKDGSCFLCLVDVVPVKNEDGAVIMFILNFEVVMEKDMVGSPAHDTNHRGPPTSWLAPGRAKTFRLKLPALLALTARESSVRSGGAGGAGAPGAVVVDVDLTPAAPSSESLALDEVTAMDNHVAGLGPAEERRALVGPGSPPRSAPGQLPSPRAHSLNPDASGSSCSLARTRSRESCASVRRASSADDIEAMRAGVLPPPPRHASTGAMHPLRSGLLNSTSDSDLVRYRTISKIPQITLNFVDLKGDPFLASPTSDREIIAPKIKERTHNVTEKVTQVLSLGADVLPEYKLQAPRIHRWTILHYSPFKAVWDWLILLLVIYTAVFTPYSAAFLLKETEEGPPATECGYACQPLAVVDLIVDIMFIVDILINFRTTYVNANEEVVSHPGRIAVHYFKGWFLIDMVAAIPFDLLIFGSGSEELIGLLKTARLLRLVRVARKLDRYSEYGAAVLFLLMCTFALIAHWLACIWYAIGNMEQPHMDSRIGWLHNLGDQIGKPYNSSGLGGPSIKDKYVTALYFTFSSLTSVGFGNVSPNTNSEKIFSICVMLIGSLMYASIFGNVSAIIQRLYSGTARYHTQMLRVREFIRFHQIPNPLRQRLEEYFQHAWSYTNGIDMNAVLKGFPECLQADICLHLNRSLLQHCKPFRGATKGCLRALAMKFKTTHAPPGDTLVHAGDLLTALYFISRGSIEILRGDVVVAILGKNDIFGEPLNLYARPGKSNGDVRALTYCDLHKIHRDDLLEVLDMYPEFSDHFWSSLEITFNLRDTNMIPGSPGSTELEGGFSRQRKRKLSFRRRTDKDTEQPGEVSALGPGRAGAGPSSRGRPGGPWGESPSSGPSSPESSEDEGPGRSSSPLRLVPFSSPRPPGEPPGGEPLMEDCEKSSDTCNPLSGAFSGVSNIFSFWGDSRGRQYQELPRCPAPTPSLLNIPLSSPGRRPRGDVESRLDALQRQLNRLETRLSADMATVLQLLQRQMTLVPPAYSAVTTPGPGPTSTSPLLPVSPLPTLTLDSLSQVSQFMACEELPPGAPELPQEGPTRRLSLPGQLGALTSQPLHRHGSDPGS
# [28] = target: cGMP-inhibited 3',5'-cyclic phosphodiesterase 3A (Homo sapiens) (UniProt Q14432); test: Displacement of [3H]cAMP from human recombinant PDE3A at 10 uM after 20 mins by scintillation counting analysis relative to control
# [29] = target: Acetylcholinesterase (Homo sapiens) (UniProt P22303); test: Inhibition of human recombinant ACHE using acetylthiocholine as substrate after 30 mins by spectrophotometric relative to control; design: scale not given: the % may be the effect or the level left
# Chain of Acetylcholinesterase (Homo sapiens) (P22303 whole entry): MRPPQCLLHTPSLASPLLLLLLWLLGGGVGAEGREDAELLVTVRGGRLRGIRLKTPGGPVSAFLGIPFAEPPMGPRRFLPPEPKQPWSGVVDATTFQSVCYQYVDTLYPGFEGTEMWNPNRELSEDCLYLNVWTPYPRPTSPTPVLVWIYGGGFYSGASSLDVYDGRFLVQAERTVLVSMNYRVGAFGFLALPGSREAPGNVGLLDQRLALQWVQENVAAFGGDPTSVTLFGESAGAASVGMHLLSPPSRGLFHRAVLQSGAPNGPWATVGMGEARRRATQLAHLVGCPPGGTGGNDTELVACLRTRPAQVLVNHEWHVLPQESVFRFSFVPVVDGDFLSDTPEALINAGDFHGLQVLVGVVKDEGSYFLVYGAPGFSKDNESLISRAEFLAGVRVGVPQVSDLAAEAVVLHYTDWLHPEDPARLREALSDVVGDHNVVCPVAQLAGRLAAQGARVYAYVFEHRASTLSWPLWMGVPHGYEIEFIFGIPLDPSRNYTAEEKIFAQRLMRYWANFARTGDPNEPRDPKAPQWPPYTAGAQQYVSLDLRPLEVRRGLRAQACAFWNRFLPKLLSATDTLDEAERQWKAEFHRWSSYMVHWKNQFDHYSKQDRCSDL
# How it was run: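 Run within a commercial off-target panel of receptors and enzymes, with compound tested at a single concentration of 10 μM.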
# [30] = target: Inhibitor of nuclear factor kappa-B kinase subunit alpha (Homo sapiens) (UniProt O15111); test: Inhibition of human recombinant IKKalpha using Ulight-IkappaB-alpha as substrate after 30 mins relative to control; design: scale not given: the % may be the effect or the level left
# [31] = test system: Mus musculus; test: as §1, with “total cells in” for “neutrophils recruitment into”; type: functional, organism-based
smiles,measurement,setting,value
Cc1cc(/N=N/c2ccc(S(=O)(=O)NC3CCCC3)cc2)c(N)cc1O,pIC50,[1],< 5.00
same,Vd,[2],1.12 L/kg
same,clearance,[3],14.7 mL/min/kg
same,Cmax,[4],36 ng/mL
same,AUC(0-t),[5],104 ng·h/mL
same,Activity,[6],Active
same,Activity,[7],Active
same,Activity,[8],Active
same,Activity,[9],Non-Toxic
same,Activity,[10],Non-Toxic
same,Activity,[11],Non-Toxic
same,Activity,[12],Non-Toxic
same,Activity,[13],38.1%
same,Activity,[14],7.4%
same,Activity,[15],59.3%
same,Activity,[16],17.4%
same,Activity,[17],21.9%
same,Activity,[18],36.9%
same,Activity,[19],-4.3%
same,Activity,[20],7.1%
same,Activity,[21],-10.1%
same,Activity,[22],-1.5%
same,Activity,[23],8.9%
same,Activity,[24],-9.6%
same,Activity,[25],15%
same,Activity,[26],32.4%
same,"inhibition at 1 h, 10 µM",[27],23.6%
same,Activity,[28],46%
same,Activity,[29],11.7%
same,Activity,[30],-14.2%
same,Activity,[31],Active

# Source: ChEMBL document CHEMBL4152207, “Discovery of potent and selective BRD4 inhibitors capable of blocking TLR3-induced acute airway inflammation” (Eur J Med Chem, 2018)
